Experiments:
[1] = test system: NRK; assay: cells; settings: Rattus norvegicus, 48 h
[2] = test system: MV4-11; assay: cells; settings: Homo sapiens, MV4-11, 48 h
[3] = test system: OCI-AML-3; assay: cells; settings: Homo sapiens, OCI-AML-3, 48 h
[4] = test system: MOLM-13; assay: cells; settings: Homo sapiens, MOLM-13, 48 h
[5] = test system: H9c2; assay: cells; settings: Rattus norvegicus, H9c2, 48 h
[6] = biological target: Serine/threonine-protein kinase haspin (Homo sapiens) (UniProt Q8TF76); assay: Inhibition of biotinylated ligand binding to wild-type human partial length HASPIN (I452 to K798 residues) expressed in mammalian expression system at 50 nM measured after 1 hr by kinomescan assay relative to control
[7] = biological target: cAMP-dependent protein kinase catalytic subunit alpha (Homo sapiens) (UniProt P17612); assay: Inhibition of biotinylated ligand binding to wild-type human partial length PKAC-alpha (G10 to F351 residues) expressed in bacterial expression system at 50 nM measured after 1 hr by kinomescan assay relative to control
[8] = biological target: Serine/threonine-protein kinase pim-2 (Homo sapiens) (UniProt Q9P1W9); assay: Inhibition of biotinylated ligand binding to wild-type human partial length PIM2 (M1 to E291 residues) expressed in bacterial expression system at 50 nM measured after 1 hr by kinomescan assay relative to control
[9] = biological target: 1-phosphatidylinositol 3-phosphate 5-kinase (Homo sapiens) (UniProt Q9Y2I7); assay: Inhibition of biotinylated ligand binding to wild-type human partial length PIKFYVE (F1512 to C2098 residues) expressed in mammalian expression system at 50 nM measured after 1 hr by kinomescan assay relative to control
[10] = biological target: Hormonally up-regulated neu tumor-associated kinase (Homo sapiens) (UniProt P57058); assay: Inhibition of biotinylated ligand binding to wild-type human partial length HUNK (A31 to K354 residues) expressed in bacterial expression system at 50 nM measured after 1 hr by kinomescan assay relative to control
[11] = biological target: Cyclin-dependent kinase 19 (Homo sapiens) (UniProt Q9BWU1); assay: Inhibition of biotinylated ligand binding to wild-type human partial length CDK11 (M1 to N360 residues) expressed in bacterial expression system at 50 nM measured after 1 hr by kinomescan assay relative to control
How it was run: (§1)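 T7 phage-tagged kinase lysates from E. coli BL21 were mixed with streptavidin beads carrying biotinylated ligand and 50 nM compound. Incubated 1 h at room temperature with shaking, washed, then eluted 30 min with 0.5 μM non-biotinylated ligand. Kinase was quantified by qPCR. POC = (test − positive)/(DMSO − positive) ×100, with a control compound as positive.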

[12] = biological target: Serine/threonine-protein kinase MAK (Homo sapiens) (UniProt P20794); assay: Inhibition of biotinylated ligand binding to wild-type human partial length MAK (M1 to P314 residues) expressed in bacterial expression system at 50 nM measured after 1 hr by kinomescan assay relative to control
[13] = biological target: T1, Cyclin-dependent kinase 8 (Homo sapiens, UniProt P49336); assay: Inhibition of biotinylated ligand binding to wild-type human partial length CDK8 (M1 to T360 residues) expressed in Escherichia coli BL21 at 50 nM measured after 1 hr by kinomescan assay relative to control
How it was run: as §1

[14] = biological target: T1, Cyclin-dependent kinase 8; assay: Inhibition of biotinylated ligand binding to wild-type human partial length CDK8 (M1 to T360 residues) expressed in Escherichia coli BL21 measured after 1 hr by kinomescan assay
[15] = biological target: cAMP-dependent protein kinase catalytic subunit beta (Homo sapiens) (UniProt P22694); assay: Inhibition of biotinylated ligand binding to wild-type human full length PKAC-beta (M1 to F351 residues) expressed in bacterial expression system at 50 nM measured after 1 hr by kinomescan assay relative to control
[16] = biological target: Citron Rho-interacting kinase (Homo sapiens) (UniProt O14578); assay: Inhibition of biotinylated ligand binding to wild-type human partial length CIT (M68 to E432 residues) expressed in bacterial expression system at 50 nM measured after 1 hr by kinomescan assay relative to control
[17] = biological target: Protein-tyrosine kinase 2-beta (Homo sapiens) (UniProt Q14289); assay: Inhibition of biotinylated ligand binding to wild-type human full length PYK2 (M1 to E967 residues) expressed in bacterial expression system at 50 nM measured after 1 hr by kinomescan assay relative to control
[18] = biological target: Receptor-interacting serine/threonine-protein kinase 1 (Homo sapiens) (UniProt Q13546); assay: Inhibition of biotinylated ligand binding to wild-type human partial length RIPK1 (M1 to K305 residues) expressed in bacterial expression system at 50 nM measured after 1 hr by kinomescan assay relative to control
How it was run: (§2)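 Kinases expressed as tags on T7 phage grown in an E. coli BL21-derived host, with lysates cleared by centrifugation and filtration. Streptavidin beads carried biotinylated ligand and were blocked with biotin. Kinase, beads and compound were incubated in binding buffer (20% SeaBlock, 0.17x PBS, 0.05% Tween 20, 6 mM DTT) at room temperature for 1 h. Bound kinase was eluted with free ligand and quantified by qPCR. POC was set between DMSO (100%) and control compound (0%).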

[19] = biological target: Inhibitor of nuclear factor kappa-B kinase subunit epsilon (Homo sapiens) (UniProt Q14164); assay: Inhibition of biotinylated ligand binding to wild-type human full length IKKE (M1 to V716 residues) expressed in bacterial expression system at 50 nM measured after 1 hr by kinomescan assay relative to control
How it was run: as §2

[20] = biological target: Phosphatidylinositol 5-phosphate 4-kinase type-2 gamma (Homo sapiens) (UniProt Q8TBX8); assay: Inhibition of biotinylated ligand binding to wild-type human partial length PIP5K2C (M1 to A421 residues) expressed in mammalian expression system at 50 nM measured after 1 hr by kinomescan assay relative to control
How it was run: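 Competition binding: compound (final 50 nM; 40x DMSO stocks) was incubated with kinase and biotinylated-ligand streptavidin beads in 20% SeaBlock, 0.17x PBS, 0.05% Tween 20 and 6 mM DTT at room temperature for 1 h. After washing, kinase was eluted with 0.5 μM non-biotinylated ligand for 30 min and measured by qPCR. Percent of control was referenced to DMSO (100%) and control compound (0%).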

T1 sequence (P49336 whole entry, the tested form may be a part): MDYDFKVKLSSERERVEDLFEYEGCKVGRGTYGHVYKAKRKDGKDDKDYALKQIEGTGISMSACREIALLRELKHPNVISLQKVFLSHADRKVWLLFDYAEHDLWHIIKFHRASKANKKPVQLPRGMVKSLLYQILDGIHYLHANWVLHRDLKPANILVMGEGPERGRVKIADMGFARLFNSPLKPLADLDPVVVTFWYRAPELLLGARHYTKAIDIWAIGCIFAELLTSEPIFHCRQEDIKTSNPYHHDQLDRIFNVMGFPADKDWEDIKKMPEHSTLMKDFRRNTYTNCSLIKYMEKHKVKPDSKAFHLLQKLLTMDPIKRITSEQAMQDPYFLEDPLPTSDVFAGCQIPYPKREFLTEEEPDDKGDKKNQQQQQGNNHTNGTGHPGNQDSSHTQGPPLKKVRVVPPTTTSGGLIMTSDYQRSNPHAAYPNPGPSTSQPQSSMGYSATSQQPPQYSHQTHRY
Sequence of Cyclin-dependent kinase 19 (Homo sapiens) (Q9BWU1 whole entry, the tested form may be a part): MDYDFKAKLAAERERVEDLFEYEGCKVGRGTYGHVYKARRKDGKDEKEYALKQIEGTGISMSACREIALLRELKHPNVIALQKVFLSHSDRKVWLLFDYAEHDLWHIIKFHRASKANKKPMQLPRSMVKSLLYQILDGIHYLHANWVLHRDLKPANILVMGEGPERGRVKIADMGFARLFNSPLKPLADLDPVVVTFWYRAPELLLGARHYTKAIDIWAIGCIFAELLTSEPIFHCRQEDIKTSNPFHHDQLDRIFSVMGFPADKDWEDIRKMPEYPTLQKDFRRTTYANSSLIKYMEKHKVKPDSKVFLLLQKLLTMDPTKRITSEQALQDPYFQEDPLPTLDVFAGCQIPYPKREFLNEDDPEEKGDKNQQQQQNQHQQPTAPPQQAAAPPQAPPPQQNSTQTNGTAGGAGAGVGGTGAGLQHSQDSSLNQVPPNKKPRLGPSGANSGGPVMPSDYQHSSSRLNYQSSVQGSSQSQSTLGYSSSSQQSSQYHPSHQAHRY
Sequence of Phosphatidylinositol 5-phosphate 4-kinase type-2 gamma (Homo sapiens) (Q8TBX8 whole entry, the tested form may be a part): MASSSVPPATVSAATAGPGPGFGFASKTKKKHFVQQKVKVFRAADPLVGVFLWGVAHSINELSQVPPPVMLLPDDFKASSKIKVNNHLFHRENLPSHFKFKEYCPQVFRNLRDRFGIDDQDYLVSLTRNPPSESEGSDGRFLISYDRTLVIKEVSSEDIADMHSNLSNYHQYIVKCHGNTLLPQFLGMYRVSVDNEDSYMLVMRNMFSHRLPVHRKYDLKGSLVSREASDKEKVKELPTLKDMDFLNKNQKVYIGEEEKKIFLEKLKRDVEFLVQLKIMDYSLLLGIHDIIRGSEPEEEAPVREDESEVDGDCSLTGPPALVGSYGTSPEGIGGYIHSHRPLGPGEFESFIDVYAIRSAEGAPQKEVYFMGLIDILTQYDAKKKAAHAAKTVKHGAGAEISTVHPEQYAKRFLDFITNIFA
Sequence of Receptor-interacting serine/threonine-protein kinase 1 (Homo sapiens) (Q13546 whole entry, the tested form may be a part): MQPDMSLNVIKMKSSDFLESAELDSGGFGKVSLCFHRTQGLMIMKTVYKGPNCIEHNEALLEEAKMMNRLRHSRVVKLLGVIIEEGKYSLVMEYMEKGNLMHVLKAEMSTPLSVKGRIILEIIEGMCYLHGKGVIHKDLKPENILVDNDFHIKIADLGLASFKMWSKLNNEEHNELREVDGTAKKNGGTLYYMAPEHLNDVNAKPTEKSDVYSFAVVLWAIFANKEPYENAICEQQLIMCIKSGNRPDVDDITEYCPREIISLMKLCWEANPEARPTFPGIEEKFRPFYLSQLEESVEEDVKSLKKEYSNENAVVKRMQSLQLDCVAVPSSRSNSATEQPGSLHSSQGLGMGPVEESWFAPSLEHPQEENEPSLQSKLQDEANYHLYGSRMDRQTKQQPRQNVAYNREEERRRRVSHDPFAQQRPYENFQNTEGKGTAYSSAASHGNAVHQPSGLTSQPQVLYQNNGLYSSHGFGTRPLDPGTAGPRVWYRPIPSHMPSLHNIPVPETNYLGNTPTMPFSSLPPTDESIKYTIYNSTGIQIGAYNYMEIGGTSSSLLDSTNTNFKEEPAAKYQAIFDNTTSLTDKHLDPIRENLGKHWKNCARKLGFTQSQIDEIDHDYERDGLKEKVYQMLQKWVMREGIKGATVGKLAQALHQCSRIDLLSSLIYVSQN
Sequence of 1-phosphatidylinositol 3-phosphate 5-kinase (Homo sapiens) (Q9Y2I7 whole entry, the tested form may be a part): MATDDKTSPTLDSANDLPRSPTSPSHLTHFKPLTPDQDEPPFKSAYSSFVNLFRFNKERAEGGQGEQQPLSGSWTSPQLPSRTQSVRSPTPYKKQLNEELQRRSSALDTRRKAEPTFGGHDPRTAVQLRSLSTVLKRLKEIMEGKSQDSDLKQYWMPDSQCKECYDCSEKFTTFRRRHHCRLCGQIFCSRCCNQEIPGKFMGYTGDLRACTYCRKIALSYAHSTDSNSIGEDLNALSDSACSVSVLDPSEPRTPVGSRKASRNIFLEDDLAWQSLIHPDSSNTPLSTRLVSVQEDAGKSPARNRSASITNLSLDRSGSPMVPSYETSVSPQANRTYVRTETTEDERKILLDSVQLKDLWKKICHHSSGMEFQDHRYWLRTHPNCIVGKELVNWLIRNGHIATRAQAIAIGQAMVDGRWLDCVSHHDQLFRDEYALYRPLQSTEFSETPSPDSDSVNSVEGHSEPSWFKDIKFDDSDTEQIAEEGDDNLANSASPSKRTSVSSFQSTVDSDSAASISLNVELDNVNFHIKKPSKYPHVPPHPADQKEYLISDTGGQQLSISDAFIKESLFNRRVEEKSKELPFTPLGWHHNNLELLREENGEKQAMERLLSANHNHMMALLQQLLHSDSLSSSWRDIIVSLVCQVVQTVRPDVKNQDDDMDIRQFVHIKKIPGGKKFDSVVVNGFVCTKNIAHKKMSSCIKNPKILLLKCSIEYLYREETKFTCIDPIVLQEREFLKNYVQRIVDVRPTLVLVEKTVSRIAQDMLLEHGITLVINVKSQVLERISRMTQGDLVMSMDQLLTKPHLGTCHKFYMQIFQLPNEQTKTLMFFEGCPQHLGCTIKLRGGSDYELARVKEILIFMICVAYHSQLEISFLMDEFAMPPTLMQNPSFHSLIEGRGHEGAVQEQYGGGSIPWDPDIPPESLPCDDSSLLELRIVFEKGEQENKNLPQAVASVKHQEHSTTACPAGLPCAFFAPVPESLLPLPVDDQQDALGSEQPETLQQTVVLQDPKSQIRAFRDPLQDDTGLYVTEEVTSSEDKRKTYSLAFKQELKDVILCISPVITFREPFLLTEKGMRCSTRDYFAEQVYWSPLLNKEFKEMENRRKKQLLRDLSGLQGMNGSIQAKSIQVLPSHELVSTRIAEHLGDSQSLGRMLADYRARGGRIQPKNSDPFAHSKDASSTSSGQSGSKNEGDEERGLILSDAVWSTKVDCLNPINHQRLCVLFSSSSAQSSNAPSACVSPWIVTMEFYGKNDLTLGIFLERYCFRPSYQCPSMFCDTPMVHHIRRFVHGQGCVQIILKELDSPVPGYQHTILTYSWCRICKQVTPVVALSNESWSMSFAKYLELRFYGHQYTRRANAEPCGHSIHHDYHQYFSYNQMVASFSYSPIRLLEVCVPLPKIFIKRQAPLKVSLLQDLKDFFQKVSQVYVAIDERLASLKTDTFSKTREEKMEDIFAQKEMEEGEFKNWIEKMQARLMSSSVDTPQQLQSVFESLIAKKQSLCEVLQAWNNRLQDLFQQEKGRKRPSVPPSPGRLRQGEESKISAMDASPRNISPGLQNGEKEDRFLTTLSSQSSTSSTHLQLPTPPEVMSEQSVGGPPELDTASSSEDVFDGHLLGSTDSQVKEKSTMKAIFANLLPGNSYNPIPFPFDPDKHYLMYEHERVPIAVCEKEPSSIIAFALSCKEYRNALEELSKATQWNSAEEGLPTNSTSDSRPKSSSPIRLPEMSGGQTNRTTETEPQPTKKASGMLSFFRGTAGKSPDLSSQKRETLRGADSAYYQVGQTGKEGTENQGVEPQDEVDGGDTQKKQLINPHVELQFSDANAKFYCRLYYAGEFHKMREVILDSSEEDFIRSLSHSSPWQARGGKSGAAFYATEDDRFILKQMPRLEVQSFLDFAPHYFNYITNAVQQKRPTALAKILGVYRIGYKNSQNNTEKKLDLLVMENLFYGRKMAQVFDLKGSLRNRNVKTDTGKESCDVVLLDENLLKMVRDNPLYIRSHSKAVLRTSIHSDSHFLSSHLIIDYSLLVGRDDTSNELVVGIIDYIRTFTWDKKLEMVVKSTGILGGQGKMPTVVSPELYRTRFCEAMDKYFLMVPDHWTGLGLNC
Sequence of Inhibitor of nuclear factor kappa-B kinase subunit epsilon (Homo sapiens) (Q14164 whole entry, the tested form may be a part): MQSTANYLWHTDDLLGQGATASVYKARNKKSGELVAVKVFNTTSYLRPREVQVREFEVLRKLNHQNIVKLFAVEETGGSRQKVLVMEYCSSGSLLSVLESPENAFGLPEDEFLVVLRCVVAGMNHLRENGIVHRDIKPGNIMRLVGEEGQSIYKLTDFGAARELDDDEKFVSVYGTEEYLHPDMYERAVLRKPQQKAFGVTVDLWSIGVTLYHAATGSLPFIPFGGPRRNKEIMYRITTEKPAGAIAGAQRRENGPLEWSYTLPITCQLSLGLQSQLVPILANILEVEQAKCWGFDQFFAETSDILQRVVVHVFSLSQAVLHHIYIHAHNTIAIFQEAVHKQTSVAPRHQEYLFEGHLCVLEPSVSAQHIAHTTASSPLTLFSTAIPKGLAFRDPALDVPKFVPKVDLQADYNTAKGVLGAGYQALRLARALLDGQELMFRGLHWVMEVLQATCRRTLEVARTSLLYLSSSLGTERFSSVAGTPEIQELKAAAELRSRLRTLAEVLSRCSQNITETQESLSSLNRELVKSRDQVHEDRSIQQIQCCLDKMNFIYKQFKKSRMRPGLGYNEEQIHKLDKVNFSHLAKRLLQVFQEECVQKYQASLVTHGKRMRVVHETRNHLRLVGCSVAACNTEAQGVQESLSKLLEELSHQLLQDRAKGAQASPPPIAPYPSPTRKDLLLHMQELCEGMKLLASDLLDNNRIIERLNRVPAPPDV

Row | Structure (SMILES) | EC50 [1] | EC50 [2] | EC50 [3] | EC50 [4] | EC50 [5] | inhibition [6] | inhibition [7] | inhibition [8] | inhibition [9] | inhibition [10] | inhibition [11] | inhibition [12] | inhibition [13] | Kd [14] | inhibition [15] | inhibition [16] | inhibition [17] | inhibition [18] | inhibition [19] | inhibition [20]
1 | CN(C)[C@@H]1CC[C@@]2(C)[C@@H](CC[C@@H]3[C@@H]2CC[C@]2(C)C(c4cccnc4)=CC[C@@H]32)C1 | 29.7 µM | 10.1 µM | 10 µM | 10.2 µM | 25 to 50 µM |  |  |  |  |  |  |  |  |  |  |  |  |  |  | 
2 | CN(C)[C@@H]1CC[C@@]2(C)[C@@H](CC[C@@H]3[C@@H]2CC[C@]2(C)C(c4ccc5ccncc5c4)=CC[C@@H]32)C1 | 11.4 µM | 5.5 µM | 7.6 µM | 9 µM | 12.5 to 25 µM | > 80% | > 80% | > 80% | > 80% | > 80% | > 80% | > 80% | > 80% | 0.018 µM | > 80% | > 80% | > 80% |  |  | 
3 | CN(C)[C@@H]1CC[C@@]2(C)[C@@H](CC[C@@H]3[C@@H]2CC[C@]2(C)C(c4cncc(Cl)c4)=CC[C@@H]32)C1 | 20.5 µM | 8.6 µM | 7.5 µM | 11.2 µM | 12.5 to 25 µM |  |  |  |  |  | > 80% |  | > 80% | 0.013 µM |  |  |  | > 80% | > 80% | > 80%
4 | CN(C)[C@@H]1CC[C@@]2(C)[C@@H](CC[C@@H]3[C@@H]2CC[C@]2(C)C(c4ccc5cnccc5c4)=CC[C@@H]32)C1 | 7.1 µM | 4.1 µM | 2.7 µM | 3.9 µM | 6.5 to 12.5 µM |  |  |  |  |  |  |  |  |  |  |  |  |  |  | 
